Reference: ChEMBL document CHEMBL1140564, “Macrocyclic ureas as potent and selective Chk1 inhibitors: an improved synthesis, kinome profiling, structure-activity relationships, and preliminary pharmacokinetics” (Bioorg Med Chem Lett, 2007)
Active and inactive are the calls of the source. The rule behind the calls is not given here.

Legend:
[1] = biological target: T1, Serine/threonine-protein kinase Chk1 (Homo sapiens, UniProt O14757); experiment: Inhibition of Chk1
T1 sequence (O14757 whole entry): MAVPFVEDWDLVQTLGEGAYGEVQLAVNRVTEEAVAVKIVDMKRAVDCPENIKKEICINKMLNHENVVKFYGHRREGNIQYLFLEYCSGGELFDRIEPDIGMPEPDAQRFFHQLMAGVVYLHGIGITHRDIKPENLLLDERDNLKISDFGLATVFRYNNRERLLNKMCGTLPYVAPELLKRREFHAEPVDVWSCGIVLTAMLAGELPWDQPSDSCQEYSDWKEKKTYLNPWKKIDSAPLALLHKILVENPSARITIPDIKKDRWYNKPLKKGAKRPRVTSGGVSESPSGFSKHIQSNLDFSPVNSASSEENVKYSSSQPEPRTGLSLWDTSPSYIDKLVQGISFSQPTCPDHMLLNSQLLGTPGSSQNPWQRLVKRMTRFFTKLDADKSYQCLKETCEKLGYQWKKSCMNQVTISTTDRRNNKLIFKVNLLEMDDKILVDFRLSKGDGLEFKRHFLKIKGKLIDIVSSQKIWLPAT

HeLa = experiment: Cytotoxicity against HeLa cells by MTS assay; format: functional, cell-based; conditions: Homo sapiens
NCI-H1299 = experiment: Inhibition of doxorubicin-induced cell cycle arrest in H1299 cells at G2/M phase by FACS assay; format: functional, cell-based; conditions: Homo sapiens
In short: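 H1299 cells treated with 500 nM doxorubicin to induce G2/M arrest, with or without inhibitor at various concentrations, up to 10 μM. Cells stained with propidium iodide and DNA content analysed by FACS. EC50 for abrogation of the Dox-induced G2/M checkpoint.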

[2] = Cell cycle arrest in H1299 cells by accumulation at G2/M phase by FACS assay; format: functional, cell-based; conditions: Homo sapiens, NCI-H1299

| Compound | IC50 [1] | EC50 (HeLa) | Activity (NCI-H1299) | Activity [2] | EC50 (NCI-H1299) | EC50 [2] |
| --- | --- | --- | --- | --- | --- | --- |
| CCNc1cc2c(cc1Cl)NC(=O)Nc1cnc(C#N)c(n1)OCCCCO2 | 0.003 µM | > 59.3 µM | inactive | inactive | – | – |
| N#Cc1ncc2nc1OC/C=C\COc1cc(NCc3cncs3)c(Cl)cc1NC(=O)N2 | 0.004 µM | 13.6 µM | – | – | 0.2 µM | > 10 µM |
| N#Cc1ncc2nc1OCCCCOc1cc(N3CCOC3=O)c(Cl)cc1NC(=O)N2 | 0.006 µM | > 59.3 µM | inactive | inactive | – | – |
| N#Cc1ncc2nc1OC/C=C\COc1cc(OC(=O)N3CCC(N4CCCCC4)CC3)c(Cl)cc1NC(=O)N2 | 0.001 µM | 1.2 µM | – | – | > 10 µM | > 10 µM |
| N#Cc1ncc2nc1OC/C=C\COc1cc(N3CCOC3=O)c(Cl)cc1NC(=O)N2 | 0.01 µM | > 59.3 µM | inactive | inactive | – | – |
| N#Cc1ncc2nc1OCCCCOc1cc(P(=O)(O)O)c(Cl)cc1NC(=O)N2 | 0.008 µM | 17.4 µM | inactive | inactive | – | – |
| N#Cc1ncc2nc1OC/C=C\COc1cc(N(CCO)CCO)c(Cl)cc1NC(=O)N2 | 0.001 µM | 34.1 µM | inactive | inactive | – | – |
| N#Cc1ncc2nc1OCCCCOc1cc(OCCO)c(Cl)cc1NC(=O)N2 | 0.008 µM | > 59.3 µM | – | – | 3.2 µM | > 10 µM |
| N#Cc1ncc2nc1OCCCCOc1cc(O)c(Cl)cc1NC(=O)N2 | 0.0003 µM | > 59.3 µM | inactive | inactive | – | – |
| CNc1cc2c(cc1Cl)NC(=O)Nc1cnc(C#N)c(n1)OCCCCO2 | 0.002 µM | > 59.3 µM | – | – | > 10 µM | > 10 µM |
| N#Cc1ncc2nc1OC/C=C\COc1cc(OCCO)c(Cl)cc1NC(=O)N2 | 0.001 µM | > 59.3 µM | – | – | 1.9 µM | > 10 µM |
| CNc1cc2c(cc1Cl)NC(=O)Nc1cnc(C#N)c(n1)OC/C=C\CO2 | 0.002 µM | > 59.3 µM | – | – | > 10 µM | > 10 µM |
| COCCCOc1cc2c(cc1Cl)NC(=O)Nc1cnc(C#N)c(n1)OCCCCO2 | 0.003 µM | 13.9 µM | inactive | inactive | – | – |
| N#Cc1ncc2nc1OC/C=C\COc1cc(NC(=O)OCCN3CCOCC3)c(Cl)cc1NC(=O)N2 | 0.003 µM | > 59.3 µM | – | – | > 10 µM | > 10 µM |
| N#Cc1ncc2nc1OCCCCOc1cc(NC(=O)c3ccnc(Cl)c3)c(Cl)cc1NC(=O)N2 | 0.004 µM | > 59.3 µM | inactive | inactive | – | – |
| N#Cc1ncc2nc1OCCCCOc1cc(N)c(Cl)cc1NC(=O)N2 | 0.001 µM | 3.4 µM | – | – | < 0.03 µM | 2.6 µM |
| N#Cc1ncc2nc1OC/C=C\COc1cc(OCCN3CCOCC3)c(Cl)cc1NC(=O)N2 | 0.001 µM | 14.1 µM | – | – | > 10 µM | > 10 µM |
| N#Cc1ncc2nc1OCCCCOc1cc(NC(=O)OCCN3CCOCC3)c(Cl)cc1NC(=O)N2 | 0.003 µM | > 59.3 µM | – | – | > 10 µM | > 10 µM |
